According to ChEMBL document CHEMBL1122057, “Synthesis and structure--activity relationship of nonyl 3-acyldithiocarbazates and related compounds for uncoupling activities” (J Med Chem, 1982):
Active and inactive are the calls of the source. The rule behind the calls is not given here.

Key:
Rattus norvegicus [1] = species: Rattus norvegicus; experiment: Concentration required for the maximal release of state 4 respiration of rat liver mitochondria using succinate as substrate; type: functional
Summary of the method: (§1)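 Rat liver mitochondria isolated by a prior method, about 0.7 mg/mL in most runs. Medium: 200 mM sucrose, 2 mM MgCl2, 1 mM EDTA, 10 mM potassium phosphate pH 7.2, 25 °C. Substrate 10 mM succinate plus rotenone 1 μg/mg protein. O2 uptake in state 4 followed by Clark electrode after compound addition. Value is the concentration giving maximal release of respiration.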

Rattus norvegicus [2] = species: Rattus norvegicus; experiment: Concentration required for the maximal release of state 4 respiration of rat liver mitochondria, relative to N'-Benzoyl-hydrazinecarbodithioic acid nonyl ester; type: functional, organism-based
Rattus norvegicus [3] = species: Rattus norvegicus; experiment: Concentration required for the maximal release of state 4 respiration of rat liver mitochondria using succinate as substrate; Inactive; type: functional; summary of the method: as §1

Structure (SMILES) | C100 (Rattus norvegicus [1]) [µM] | RA (Rattus norvegicus [2]) | C100 (Rattus norvegicus [3])
CCCCCCCCCS/C(S)=N/NC(=O)c1ccccc1 | 1.59 | 100 | –
CCCCCCCCCSC(=S)NC(=O)c1ccccc1 | 27.9 | 5.7 | –
CCCCCCCCCS/C(S)=N/NC(=O)c1ccc(Cl)c(Cl)c1 | 1.93 | 82 | –
CCCCCCCCCS/C(S)=N/NC(=O)c1cccc2ccccc12 | 3.36 | 47 | –
CCCCCCCCCS/C(S)=N/NC(=O)c1ccc(N(C)C)cc1 | 6.9 | 23 | –
CCCCCCCCCS/C(S)=N/NC(=O)c1ccc(OC)cc1 | 2.46 | 65 | –
CCCCCCCCCS/C(S)=N/NC(=O)C1CCCCC1 | 4.52 | 35 | –
CCCCCCCCCS/C(=N/NC(=O)c1ccccc1)SC | 30.1 | 9.3 | –
CCCCCCCCCS/C(S)=N/NC(=O)c1ccc([N+](=O)[O-])cc1 | 1.27 | 125 | –
CCCCCCCCCS/C(S)=N/c1ccccc1 | – | 0 | inactive
CCCCCCCCCSC(=S)N(C)N(C)C(=O)c1ccccc1 | – | 0 | inactive
CCCCCCCCCS/C(S)=N/N(C)C(=O)c1ccccc1 | 112 | 1.3 | –
CCCCCCCCCS/C(S)=N/NCc1ccccc1 | 8350 | 0.02 | –
CCCCCCCCCS/C(S)=N/NC(=O)c1ccc(Cl)cc1 | 1.46 | 109 | –
CCCCCCCCCS/C(=N/N(C)C(=O)c1ccccc1)SC | – | 0 | inactive
CCCCCCCCCS/C(S)=N/NC(=O)c1ccc(F)cc1 | 1.57 | 101 | –
CCCCCCCCCS/C(S)=N/NC(=O)c1ccccn1 | 1.42 | 112 | –
CCCCCCCCCSC(=S)N(C)NC(=O)c1ccccc1 | 40.3 | 6.9 | –
CCCCCCCCCS/C(S)=N/Cc1ccccc1 | 360 | 0.44 | –
CCCCCCCCCS/C(S)=N/N=C/c1ccccc1 | 604 | 0.26 | –
CCCCCCCCCS/C(S)=N/Nc1ccccc1 | 1530 | 0.1 | –
CCCCCCCCCS/C(S)=N/NC(C)=O | 457 | 0.61 | –
